The assay concerns Influenza A virus. Put plainly: Antiviral activity against Influenza A virus (A/California/7/2009(H1N1)) infected in MDCK cells assessed as reduction in virus-induced cytopathic effect measured on day 5 by Celltiter-Glo luminescence assay. It is filed as functional, organism-based. The note with it: 120 h. The procedure, abridged: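 MDCK cells were infected with seasonal influenza A strains through NIAID resources and scored for protection from virus-induced cell death. Compounds were tested at four concentrations (0.8, 4, 20, 100 μM). EC50/EC90 (reduction of viral cell death) and CC50 (reduction of cell viability) were derived in μM, and SI50 = CC50/EC50.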
Background: Protection from cytopathic effect is a common read-out in antiviral testing.

A value given as a limit tells only on which side of the number the result lay.

Usually EC50 stands for the concentration that produces a half-maximal response. One may read the EC90 as the point of the concentration-response curve where the effect stands at 90%. On to `COc1cc(-c2ccnc3c2c(C)nn3-c2ccc(C(F)(F)F)cc2)ccc1O`, for which the EC50 was 700 nM and the EC90 is over 50000 nM.
